Reference: ChEMBL document CHEMBL4190408 (J Med Chem, 2018)
pIC50: −log10 of the molar value. Converted amounts (≈) assume the structure as drawn. Values belong to the compound of their own block, whether it stands above or below them.

How the values were obtained:
[1] = Thermodynamic solubility of the compound in pH 7.4 solution after 90 mins by UVLC-MS analysis; type: physicochemical; conditions: for solubility thermodynamic at 1.5 h: pH 7.4 solution, pH 7.4, read-out: Therm_solubility; for Therm_solubility: buffer, pH 7.4, 1.5 h
[2] = physchem; conditions: buffer, pH 7.4
[3] = biological target: T1, Voltage-gated inwardly rectifying potassium channel KCNH2 (Homo sapiens, UniProt Q12809)
T1 sequence (Q12809 whole entry): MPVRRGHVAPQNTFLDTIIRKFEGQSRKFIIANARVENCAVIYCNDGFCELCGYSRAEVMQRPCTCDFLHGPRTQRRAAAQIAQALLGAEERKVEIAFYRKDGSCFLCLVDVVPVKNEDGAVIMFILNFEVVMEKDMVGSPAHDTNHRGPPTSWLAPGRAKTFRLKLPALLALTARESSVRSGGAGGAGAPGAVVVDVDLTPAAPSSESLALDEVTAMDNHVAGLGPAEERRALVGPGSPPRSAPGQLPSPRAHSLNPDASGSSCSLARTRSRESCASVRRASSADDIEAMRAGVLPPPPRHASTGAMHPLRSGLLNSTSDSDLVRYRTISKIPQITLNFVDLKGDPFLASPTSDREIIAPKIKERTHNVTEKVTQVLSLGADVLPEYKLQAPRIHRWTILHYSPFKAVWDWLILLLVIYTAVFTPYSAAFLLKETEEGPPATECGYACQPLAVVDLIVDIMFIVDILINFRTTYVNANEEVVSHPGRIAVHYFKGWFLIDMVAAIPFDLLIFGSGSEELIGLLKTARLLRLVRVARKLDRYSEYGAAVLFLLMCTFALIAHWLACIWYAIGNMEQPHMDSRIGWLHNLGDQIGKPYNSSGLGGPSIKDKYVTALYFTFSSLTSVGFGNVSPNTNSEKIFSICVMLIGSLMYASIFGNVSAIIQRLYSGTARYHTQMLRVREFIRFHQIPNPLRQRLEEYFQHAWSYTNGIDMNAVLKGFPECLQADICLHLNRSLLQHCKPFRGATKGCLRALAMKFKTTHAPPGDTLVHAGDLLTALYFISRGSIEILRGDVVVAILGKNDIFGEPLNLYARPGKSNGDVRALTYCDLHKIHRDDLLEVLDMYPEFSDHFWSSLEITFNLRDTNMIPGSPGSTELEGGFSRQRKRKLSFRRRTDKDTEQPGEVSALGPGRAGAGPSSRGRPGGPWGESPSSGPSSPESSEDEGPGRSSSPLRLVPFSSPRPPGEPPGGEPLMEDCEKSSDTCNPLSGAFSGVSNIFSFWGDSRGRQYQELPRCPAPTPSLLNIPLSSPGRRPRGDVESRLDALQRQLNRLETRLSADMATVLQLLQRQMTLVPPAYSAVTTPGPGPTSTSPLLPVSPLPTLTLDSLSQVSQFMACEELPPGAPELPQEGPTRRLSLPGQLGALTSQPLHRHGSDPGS

[4] = biological target: T2, Cytochrome P450 3A4 (Homo sapiens, UniProt P08684); conditions: liver microsomes
T2 sequence (P08684 whole entry): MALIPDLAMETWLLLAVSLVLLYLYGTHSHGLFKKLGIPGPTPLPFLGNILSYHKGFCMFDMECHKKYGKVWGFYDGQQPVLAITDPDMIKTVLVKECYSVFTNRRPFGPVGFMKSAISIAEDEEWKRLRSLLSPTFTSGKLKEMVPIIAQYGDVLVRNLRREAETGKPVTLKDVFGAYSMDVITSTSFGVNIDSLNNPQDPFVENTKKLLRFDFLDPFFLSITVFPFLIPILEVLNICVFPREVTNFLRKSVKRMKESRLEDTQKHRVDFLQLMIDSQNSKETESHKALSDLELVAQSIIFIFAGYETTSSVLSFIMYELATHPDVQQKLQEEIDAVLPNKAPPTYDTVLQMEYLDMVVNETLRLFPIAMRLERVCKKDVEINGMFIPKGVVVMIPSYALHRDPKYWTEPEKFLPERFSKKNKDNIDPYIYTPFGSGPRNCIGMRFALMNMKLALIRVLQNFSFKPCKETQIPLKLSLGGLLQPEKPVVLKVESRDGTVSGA

[5] = biological target: T1, Voltage-gated inwardly rectifying potassium channel KCNH2; remark: listed apart in the source
[6] = biological target: T2, Cytochrome P450 3A4
[7] = buffer, pH 7.4, 1.5 h
[8] = in vitro; conditions: human, liver microsomes
[9] = in vitro; conditions: mouse, liver microsomes
[10] = biological target: Phosphatidylinositol 4-kinase beta (Homo sapiens, UniProt Q9UBF8); experiment: Inhibition of recombinant human full length GST-tagged PI4K3beta expressed in baculovirus expression system using PI lipid kinase substrate after 60 mins by ADP-Glo assay
Sequence of Phosphatidylinositol 4-kinase beta (Q9UBF8 whole entry): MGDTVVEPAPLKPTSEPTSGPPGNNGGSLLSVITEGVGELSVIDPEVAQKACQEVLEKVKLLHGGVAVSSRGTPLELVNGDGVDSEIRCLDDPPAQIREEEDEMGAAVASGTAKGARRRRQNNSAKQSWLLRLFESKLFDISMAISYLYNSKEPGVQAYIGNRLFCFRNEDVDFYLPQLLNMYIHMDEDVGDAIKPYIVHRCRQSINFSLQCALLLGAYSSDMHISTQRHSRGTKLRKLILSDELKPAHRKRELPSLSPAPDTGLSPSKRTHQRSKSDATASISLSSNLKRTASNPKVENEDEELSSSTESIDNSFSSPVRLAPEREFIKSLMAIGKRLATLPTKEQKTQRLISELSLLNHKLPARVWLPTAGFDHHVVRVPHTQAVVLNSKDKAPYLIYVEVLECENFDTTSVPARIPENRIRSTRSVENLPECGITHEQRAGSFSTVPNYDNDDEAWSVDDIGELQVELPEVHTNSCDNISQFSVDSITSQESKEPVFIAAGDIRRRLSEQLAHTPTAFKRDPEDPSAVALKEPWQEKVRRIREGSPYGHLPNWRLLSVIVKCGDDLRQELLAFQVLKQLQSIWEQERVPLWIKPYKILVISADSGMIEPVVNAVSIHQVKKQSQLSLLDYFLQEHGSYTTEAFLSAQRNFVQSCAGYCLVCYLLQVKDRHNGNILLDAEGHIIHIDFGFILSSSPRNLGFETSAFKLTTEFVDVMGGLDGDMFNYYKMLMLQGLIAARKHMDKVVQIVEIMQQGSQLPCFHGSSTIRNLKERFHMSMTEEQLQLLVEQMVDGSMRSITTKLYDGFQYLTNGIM

[11] = physchem; conditions: phosphate buffer, pH 7.4
[12] = Fraction unbound in mouse blood; type: ADME, tissue-based
[13] = Apparent clearance in Balb/c mouse at 10 mg/kg, po after 1 hr; type: ADME, organism-based; conditions: in vivo
[14] = system: Mus musculus; experiment: Unbound AUC (infinity) in Balb/c mouse at 10 mg/kg, po after 1 hr; type: ADME, organism-based; conditions: in vivo
[15] = system: Mus musculus; experiment: Unbound Cmax in Balb/c mouse at 10 mg/kg, po after 1 hr; type: ADME, organism-based; conditions: in vivo
[16] = Clearance in Balb/c mouse at 1 mg/kg, iv; type: ADME, organism-based; conditions: Balb/c, in vivo
In short: (§1)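 Intravenous PK in male Balb/C mice, n=3, at 1 mpk. Vehicle was 30% DMA or 15% NMP, depending on the compound.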

[17] = system: Mus musculus; experiment: Unbound AUC in Balb/c mouse at 1 mg/kg, iv; type: ADME, organism-based; conditions: in vivo; in short: as §1
[18] = Half life in Balb/c mouse at 1 mg/kg, iv; type: ADME, organism-based; conditions: Balb/c, in vivo; in short: as §1
[19] = Volume of distribution at steady state in Balb/c mouse at 1 mg/kg, iv; type: ADME, organism-based; conditions: Balb/c, in vivo, read-out: Vdss; in short: as §1
[20] = Oral bioavailability in Balb/c mouse at 10 mg/kg after 1 hr; type: ADME, organism-based; conditions: Balb/c, in vivo
In short: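 Male Balb/C mice, n=3. Oral dose of 10 mpk as a homogeneous suspension of crystalline solid in 0.1% Tween 80, 0.1% silicone antifoam, 1% methylcellulose (400 cps) in water. I.v. dose of 1 mpk in 30% DMA or 15% NMP, depending on the compound. Bioavailability was extrapolated from the i.v./p.o. experiments.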

Compound: COc1ccc(NC(=O)N2CCN(c3nc(N)nc4scnc34)[C@@H](C)C2)c(C)c1
solubility thermodynamic at 1.5 h [1]: 3 µM (≈ 1.24 µg/mL)
solubility kinetic at 1.5 h [2]: 160 µM (≈ 66.2 µg/mL)

Compound: COc1ccc(NC(=O)C2CCN(c3nc(N)nc4scnc34)CC2)cc1
pIC50 [10]: < 5.22

Compound: Nc1nc(N2CCN(C(=O)c3nc4ccccc4[nH]3)CC2)c2ncsc2n1
logD at 1.5 h [11]: 2.54
solubility kinetic at 1.5 h [2]: 38 µM (≈ 14.5 µg/mL)

Compound: COc1ccc(NC(=O)N2CCN(c3nc(N)nc4sccc34)[C@@H](C)C2)c(C)c1
logD at 1.5 h [11]: 2.39
solubility kinetic at 1.5 h [2]: 82 µM (≈ 33.8 µg/mL)

Compound: COc1ccc(NC(=O)N2CCN(c3nc(N)nc4c3ncn4C)[C@@H](C)C2)c(C)c1
solubility thermodynamic at 1.5 h [1]: 150 µM (≈ 61.6 µg/mL)
fraction unbound [12]: 0.2
CL/F [13]: 46 mL/min/kg
fAUC [14]: 1.746 µM·h
fCmax [15]: 1087 nM
clearance [16]: 19 mL/min/kg
fAUC [17]: 0.447 µM·h
half-life [18]: 48 min
Vd [19]: 0.8 L/kg
bioavailability [20]: 39%
microsomal CLint at 0.75 h, 3 µM [8]: 9 µL/min/mg
microsomal CLint at 0.75 h, 3 µM [9]: 10 µL/min/mg
logD at 1.5 h [11]: 1.35
solubility kinetic at 1.5 h [2]: > 350 µM

Compound: COc1ccc(NC(=O)N2CCN(c3nc(N)nc4scnc34)[C@@H](C)C2)cc1
solubility thermodynamic at 1.5 h [1]: 30 µM (≈ 12 µg/mL)
fraction unbound [12]: 0.02
CL/F [13]: 42 mL/min/kg
fAUC [14]: 0.205 µM·h
fCmax [15]: 194 nM
clearance [16]: 29 mL/min/kg
fAUC [17]: 0.03 µM·h
half-life [18]: 54 min
Vd [19]: 1 L/kg
bioavailability [20]: 68%
pIC50 [5]: 4.77
pIC50 [6]: < 4.70
microsomal CLint at 0.75 h, 3 µM [8]: 14 µL/min/mg
microsomal CLint at 0.75 h, 3 µM [9]: 35 µL/min/mg
logD at 1.5 h [11]: 2.32
solubility kinetic at 1.5 h [2]: > 350 µM

Compound: COc1ccc(CC(=O)N2CCN(c3nc(N)nc4scnc34)CC2)cc1OC
logD at 1.5 h [11]: 1.5
solubility kinetic at 1.5 h [2]: > 350 µM

Compound: Cc1ccccc1NC(=O)N1CCN(c2nc(N)nc3scnc23)CC1
logD at 1.5 h [11]: 2.12
solubility kinetic at 1.5 h [2]: 33 µM (≈ 12.2 µg/mL)

More lines, main results first:

Therm_solubility [1]: Nd(Insoluble)
IC50 [4]: Nd(Insoluble)
solubility kinetic at 1.5 h [2]: 83 µM (≈ 34.3 µg/mL)
Compound: COc1ccc(NC(=O)N2C[C@@H](C)N(c3nc(N)nc4scnc34)[C@@H](C)C2)cc1
IC50 [3]: Nd(Insoluble)

pIC50 [6]: < 4.70
logD [7]: Nd(Insoluble)
microsomal CLint at 0.75 h, 3 µM [8]: 13 µL/min/mg
microsomal CLint at 0.75 h, 3 µM [9]: 20 µL/min/mg
solubility kinetic at 1.5 h [2]: 6 µM (≈ 2.77 µg/mL)
Compound: COc1ccc(NC(=O)N2CCN(c3nc(N)nc4sc(-c5ccccc5)nc34)CC2)cc1
pIC50 [5]: 5.77

microsomal CLint at 0.75 h, 3 µM [8]: 35 µL/min/mg
microsomal CLint at 0.75 h, 3 µM [9]: 87 µL/min/mg
Compound: COc1ccc(NC(=O)N2CCN(c3nc(N)nc4sc(-c5cccnc5)nc34)CC2)cc1

logD at 1.5 h [11]: 2.21
solubility kinetic at 1.5 h [2]: 178 µM (≈ 63.3 µg/mL)
Compound: Nc1nc(N2CCN(C(=O)Nc3ccccc3)CC2)c2ncsc2n1

Therm_solubility [1]: Nd(Insoluble)
IC50 [4]: Nd(Insoluble)
solubility kinetic at 1.5 h [2]: > 350 µM
Compound: COc1ccc(NC(=O)N2C3CCC2CN(c2nc(N)nc4scnc24)C3)cc1
IC50 [3]: Nd(Insoluble)

logD at 1.5 h [11]: 2.81
solubility kinetic at 1.5 h [2]: 34 µM (≈ 12.6 µg/mL)
Compound: Cc1cccc(NC(=O)N2CCN(c3nc(N)nc4scnc34)CC2)c1

logD at 1.5 h [11]: 1.66
solubility kinetic at 1.5 h [2]: > 350 µM
Compound: COc1cc(C)c(NC(=O)N2CCN(c3nc(N)nc4scnc34)CC2)cn1

Therm_solubility [1]: Nd(Insoluble)
solubility kinetic at 1.5 h [2]: 170 µM (≈ 70.3 µg/mL)
Compound: COc1ccc(NC(=O)N2CCN(c3nc(N)nc4scnc34)[C@H](C)C2)c(C)c1

solubility thermodynamic at 1.5 h [1]: 52 µM (≈ 21.5 µg/mL)
logD at 1.5 h [11]: 1.96
solubility kinetic at 1.5 h [2]: > 350 µM
Compound: COc1ccc(NC(=O)N2CCN(c3nc(N)nc4sncc34)[C@@H](C)C2)c(C)c1
